Laboratory results as given in paper PMC6571060 (Cancer research, 2019).
“Also recorded” adds a separate entry of the source.

Key:
[1] = system: mut-KRas cells; assay: Cell proliferation in a small group of mut-KRas cells; format: cell-based
Method in brief: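 Cells were exposed to test compound for 72 hr. Growth was then read by XTT cell viability assay.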

[2] = system: RalB and Rho activation; assay: Western blot / GTP activation of downstream K-Ras signaling in mut-KRAS cells; format: cell-based; conditions: panel of mut-KRAS cells, 24 hr
Method in brief: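 Mut-KRas NSCLC cells were exposed 24 hr to 25 μM test compound; A549 received a concentration range. Western blots used rabbit monoclonal phospho- and total-protein antibodies. RalA, RalB, Rho and Ras GTP levels were measured with activation kits per manufacturer instructions.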

[3] = system: wt-KRas NSCLC cells; assay: 3D growth inhibition; format: cell-based
Method in brief: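 NSCLC lines were tested for mycoplasma and authenticated before study and every 2 months in culture. Anchorage-independent growth was measured in soft agarose using a modified 96-well method, with test compound present. IC50 values were derived for 3D growth inhibition.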

[4] = system: p-Egfr, activated RalB and Rho in A549 NSCLC tumor xenografts; assay: Western blot / GTP activation of downstream signaling in A549 tumor xenografts; format: in vivo, mice; conditions: 200 mg/kg ip
Method in brief: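 A549 xenograft tumors were sampled at 4 and 24 hr after a single 200 mg/kg ip dose, and 4 hr after the last dose of 6 days' daily dosing, 4 mice per time point. Blots probed phospho-Egfr Tyr1068 and other signaling proteins. RalA/B, Rho and total Ras GTP were measured by activation kits.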

[5] = system: mut-KRas NSCLC cells; assay: 3D growth inhibition; format: cell-based; conditions: read-out: Growth inhibition IC50 mut-Ras; mean IC50, 3D growth; H2122, Calu1, H2009, H441, H358, H1573, H23, H1373, A549, H1944, H647
[6] = system: mut-KRasG12V H441 xenograft; assay: Antitumor activity, H441 xenograft; format: in vivo, NOD-SCID mice; conditions: 200 mg/kg ip daily for up to 20 days
Method in brief: (§1)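 About 10⁷ log-phase NSCLC cells in 0.2 mL PBS were injected subcutaneously into the flank of female NOD-SCID mice, 10 per group. Daily 200 mg/kg ip dosing began at tumor volumes of 50–150 mm³, for 20 days (A549, H441) or 21 days (H1975). Caliper volumes were taken twice weekly and body weight weekly. P values were computed at end of dosing.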

[7] = system: PH domains of Pdpk1, Btk, Akt1, and Plekha7; assay: SPR binding selectivity against other PH domains
[8] = system: wt-KRas H1975 NSCLC xenograft; assay: Antitumor activity, H1975 xenograft; format: in vivo, NOD-SCID mice; conditions: 200 mg/kg ip daily for 21 days
Method in brief: as §1

[9] = target: T1, PH domain of Cnk1 (Homo sapiens, UniProt Q969H4); assay: SPR binding to the Gst-tagged PH domain of Cnk1; conditions: read-out: Cnk1 binding Kd, SPR spectroscopy
T1 sequence (Q969H4 403-502 limits assumed): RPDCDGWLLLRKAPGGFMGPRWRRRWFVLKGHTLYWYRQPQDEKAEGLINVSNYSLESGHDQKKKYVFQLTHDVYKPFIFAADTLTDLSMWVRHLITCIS
Method in brief: (§2)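 The Cnk1 PH domain was expressed with an N-terminal glutathione S-transferase fusion and captured on a CM5 chip with a Gst capture kit. Compound binding or PtdIns(3,4,5)P₃ displacement was run by SPR on a Biacore T200.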

[10] = system: wt-KRas NSCLC cell lines; assay: 2D growth on plastic of NSCLC cell line panel; format: cell-based; conditions: 72 hr
[11] = target: T2, Cnk1 and mut-KRas co-localization in HEK293 cells (Homo sapiens, UniProt Q969H4); assay: Confocal microscopy / FLIM of Cnk1-GFP and mut; format: cell-based
T2 sequence (Q969H4 1-720): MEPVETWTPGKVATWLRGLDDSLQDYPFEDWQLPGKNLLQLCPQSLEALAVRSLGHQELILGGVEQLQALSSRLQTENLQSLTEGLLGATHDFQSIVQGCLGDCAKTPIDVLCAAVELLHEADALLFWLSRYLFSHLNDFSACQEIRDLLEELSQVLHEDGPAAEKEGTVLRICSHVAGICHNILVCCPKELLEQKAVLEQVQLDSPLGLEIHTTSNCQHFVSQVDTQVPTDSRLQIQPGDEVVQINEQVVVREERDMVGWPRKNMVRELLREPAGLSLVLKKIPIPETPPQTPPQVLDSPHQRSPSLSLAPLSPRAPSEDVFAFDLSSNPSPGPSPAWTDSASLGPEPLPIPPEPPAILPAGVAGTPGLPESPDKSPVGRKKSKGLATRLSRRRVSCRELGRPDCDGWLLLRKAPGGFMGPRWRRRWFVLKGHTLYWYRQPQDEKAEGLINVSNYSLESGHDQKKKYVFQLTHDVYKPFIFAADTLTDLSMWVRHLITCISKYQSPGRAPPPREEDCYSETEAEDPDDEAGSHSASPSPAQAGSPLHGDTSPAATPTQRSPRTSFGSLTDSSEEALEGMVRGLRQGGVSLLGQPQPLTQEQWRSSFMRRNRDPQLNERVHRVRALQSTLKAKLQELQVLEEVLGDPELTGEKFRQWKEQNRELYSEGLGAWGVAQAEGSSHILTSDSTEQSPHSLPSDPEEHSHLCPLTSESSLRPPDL
Method in brief: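 HEK293 cells co-expressed Cnk1-GFP and mut(G12D)-KRas-RFP and were incubated 1 hr with 50 μM test compound. Confocal laser scanning microscopy assessed membrane co-localization. FLIM average fluorescence lifetime was taken from co-localization images, with lifetime shortening from FRET indicating direct Cnk1–KRas interaction.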

[12] = Pharmacokinetics in mice after intraperitoneal administration; format: in vivo; conditions: 10 mg/kg
[13] = system: mut-KRas(G12S) A549 xenograft; assay: Antitumor activity, A549 xenograft; format: in vivo, NOD-SCID mice; conditions: 200 mg/kg ip daily for up to 20 days
Method in brief: as §1

[14] = target: T1, PH domain of Cnk1; assay: SPR displacement of PtdIns; format: binding; conditions: 50 μM
Method in brief: as §2

[15] = system: Cell migration; assay: Cell migration; format: cell-based
[16] = Mouse body weight during treatment; format: in vivo, NOD-SCID mice; conditions: PHT-7.3 treatment, 200 mg/kg ip daily
Method in brief: as §1

For `Cc1ccc(-c2csc(Cn3nc(CC4OCCCO4)c4ccccc4c3=O)n2)cc1` [PHT-7.3], the “Cell proliferation, small group of mut-KRas cells” value [1] was “inhibit cell proliferation”, the “RalB and Rho activation in mut-KRAS cells” value [2] was “decreased RalB and Rho activation” and the IC50 ([3]; read-out: Growth inhibition IC50 wt-KRas, mean IC50, 3D growth, H266, H1299, H1975, H3255, H1437, H2023) was 69 µM. For the same molecule, the “3D anchorage independent growth of wt-KRas cells” value ([3]; soft agarose, except H1437 and H2023) was “still not inhibited”, the “Activated RalB and Rho signaling in tumor xenografts” value [4] was “down-regulation of activated RalB and Rho signaling” and the “p-Egfr level in tumor xenografts” value [4] was “increased levels of p-Egfr”. For the same molecule, the IC50 [5] was 19 µM, the “Antitumor activity, H441 xenograft” value [6] was “cytostatic antitumor activity” and the “Binding to PH domain of Cnk1 compared to PH domains of Pdpk1, Btk, Akt1, and Plekha7” value [7] was “selective binding”. The “Antitumor activity, H1975 xenograft” value [8] was “not in the wt-KRas H1975 NSCLC xenograft”, the Kd [9] was 4.7 µM and the “2D growth of wt-KRas NSCLC cell lines” value [10] was “not inhibited except for two lines H1437 and H2023”. For the same molecule, the “Binding of Cnk1 to mut-KRAS by FLIM lifetime” value ([11]; FLIM lifetime plots, compound-treated cells) was “inhibited the binding of Cnk1 to mut-KRAS; also recorded: inhibited Cnk1 interaction with mut-KRAS”, the “Co-localization of Cnk1 and mut-KRas at the cell plasma membrane” value ([11]; confocal microscopy, HEK293 cells, 50 μM, 1 hr) was “blocked the co-localization” and the “Pharmacokinetics Cl” value [12] was 133 mL·min/kg. The “Pharmacokinetics t½β” value [12] was 260 min, the “Antitumor activity, A549 xenograft” value [13] was “cytostatic antitumor activity” and the “Displacement of PtdIns(3,4,5)P3 binding to the PH domain of Cnk1” value [14] was “displaced; also recorded: displacement of PtdIns([3],[4],[5])P3 binding”. For the same molecule, the Cell migration [15] was “inhibited” and the Body weight [16] was “no loss of body weight”.
